Calls of active or inactive are those of the source. No cut-off for these calls is given here. A value given as a limit tells only on which side of the number the result lay.

The values below come from ChEMBL document CHEMBL1255524, “Identification of 2,3,6-trisubstituted quinoxaline derivatives as a Wnt2/β-catenin pathway inhibitor in non-small-cell lung cancer cell lines” (Bioorg Med Chem Lett, 2010).

A short description of assay [1]: Inhibition of […] signaling in human A549 cells assessed as inhibition of cell proliferation after 24 hrs by MTT assay. The conditions noted are these: A549, 24 h. On the technique in general: Formazan colour is commonly taken as a measure of viable cells.
The subject of assay [2] is A549. Briefly: Reduction of beta-casein expression level in nuclear fraction of human A549 cells expressing Wnt2 by Western blotting. Format: functional, cell-based.
Assay [3] relates to A549. Put plainly: Reduction of beta-casein expression level in human A549 cells expressing Wnt2 by Western blotting. Format: functional, cell-based. (In general: In western blotting, separated proteins are transferred to a membrane and probed.)
Assay [4] has as its target T1, Protein Wnt-2 (Homo sapiens) (UniProt P09544).
T1 sequence (whole entry): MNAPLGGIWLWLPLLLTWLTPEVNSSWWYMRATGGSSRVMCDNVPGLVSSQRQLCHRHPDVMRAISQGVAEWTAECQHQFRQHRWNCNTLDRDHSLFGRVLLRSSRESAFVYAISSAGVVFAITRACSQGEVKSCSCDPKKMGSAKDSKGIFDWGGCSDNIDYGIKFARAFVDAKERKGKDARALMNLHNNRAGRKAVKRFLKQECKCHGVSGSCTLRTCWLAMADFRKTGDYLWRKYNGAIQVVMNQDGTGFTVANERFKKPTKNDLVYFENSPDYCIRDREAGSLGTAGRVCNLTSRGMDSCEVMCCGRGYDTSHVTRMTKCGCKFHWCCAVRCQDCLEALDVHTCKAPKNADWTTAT
Briefly: Inhibition of Wnt2 signaling pathway in human A549 cells assessed as inhibition of beta-casein-mediated Tcf/Lef transcriptional activity after 24 hrs by dual luciferase reporter gene assay relative to control. It is filed as cell-based. Set-up: concentration or dose not given beside the values. Particulars: concentration not given here. The essentials: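 A549/Wnt2 cells (4 × 10⁴) transiently co-transfected with 1 lg pSuperTopflash (eight Tcf sites upstream of firefly luciferase) or pSuperFopflash (mutated Tcf sites, negative control) plus 15 ng pRL-TK. Compounds applied at the proliferation IC₅₀, 37 °C, 24 h. Lysed; firefly and Renilla read by dual-luciferase. Firefly/Renilla ratio, triplicates, mean ± SEM, relative to untreated cells.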
On the technique in general: Reporter assays use an easily measured gene product as a stand-in for the process of interest.

The subject of assay [5] is A549. Put plainly: Reduction of beta-casein expression level in cytosolic fraction of human A549 cells expressing Wnt2 by Western blotting. It is filed as functional, cell-based.
A short description of assay [6]: Inhibition of […] signaling in human H460 cells assessed as inhibition of cell proliferation after 24 hrs by MTT assay. It is filed as cell-based.
Assay [7] is described as follows: Inhibition of […] signaling in human A549 cells assessed as inhibition of cell proliferation at 15% of IC50 concentration after 24 to 48 hrs by MTT assay. Format: cell-based.
Assay [8] can be described thus: Inhibition of […] signaling in human A549 cells assessed as inhibition of cell proliferation at 30% of IC50 concentration after 24 to 48 hrs by MTT assay. Format: cell-based.
Assay [9] concerns the target T1, Protein Wnt-2 (Homo sapiens). Put plainly: Inhibition of Wnt2 signaling pathway in human H460 cells assessed as inhibition of beta-casein-mediated Tcf/Lef transcriptional activity IC50 concentration after 24 hrs by dual luciferase reporter gene assay relative to control. It is filed as cell-based. Put shortly:
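H460/Wnt2 cells transiently co-transfected with SuperTopflash and pRL-TK Renilla control. Compounds given at the A549 proliferation IC₅₀, 37 °C, 24 h. Dual firefly/Renilla luciferase read-out as normalized ratio, triplicates, mean ± SEM, versus untreated cells.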

A short description of assay [10]: Inhibition of […] signaling in human A549 cells assessed as inhibition of cell proliferation after 24 to 48 hrs by MTT assay. It is filed as cell-based. The essentials:
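MTS proliferation assay in A549/Wnt2 cells. Cells seeded at 5 × 10³ per well and left about 24 h to attach. Compounds added at various concentrations; growth read at 24 and 48 h after treatment. MTS reagent for 30 min at 37 °C in CO₂, then absorbance at 490 nm.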

`COc1c(C[C@@H](C)OC(=O)Oc2ccc(O)cc2)c2c3c(C[C@@H](C)OC(=O)c4ccccc4)c(OC)c(=O)c4c(O)cc(OC)c(c5c(OC)cc(O)c(c1=O)c52)c43` [CALPHOSTIN C]: the half-maximal inhibitory concentration (IC50) in assay [1] worked out at 3.2 µM.
In the case of `Cc1cccc(C#Cc2nc3ccccc3nc2OCCCN2CCCCC2)c1`, the result in the assay on A549 [2], in the assay with A549 [3] and in the assay on A549 [5] was Active. In addition, in assay [1], the IC50 came to 1.61 µM. Besides, the inhibition in assay [4] was determined as 30%. Besides, the inhibition entry in [6] and in assay [7] was “Active” throughout.
Regarding `CN(C)CCOc1nc2ccccc2nc1C#Cc1ccccc1`, the result with A549 [2], in the assay on A549 [3] and with A549 [5] was Active. Moreover, the IC50 in assay [1] was found to be 0.758 µM. In assay [4], the inhibition stood at 30%. The inhibition entry in [6] and in assay [7] was “Active” throughout.
For the compound `CN(C)c1ccc(C#Cc2nc3cc(F)ccc3nc2OCCCN2CCCCC2)cc1`, the result in the assay with A549 [2], in the assay on A549 [3] and with A549 [5] was Active. The 50% inhibitory concentration (IC50) in [1] is 3.77 µM. For the same compound, the inhibition in assay [4] came to 30%. Besides, the inhibition entry in assay [6] and in assay [7] was “Active” in each case.
Take `COc1cccc(C#Cc2nc3ccc(NC(=O)c4ccc(F)cc4)cc3nc2OC2CCN(C)CC2)c1`: the outcome in the assay with A549 [2], with A549 [3] and in the assay with A549 [5] was Active. Also, in assay [1], the half-inhibitory concentration (IC50) was determined as 3.54 µM. Besides, the inhibition result in assay [6] and in assay [7] was “Active” throughout.
In the case of `COc1nc2ccc(NC(=O)Nc3ccc(C(C)(C)C)cc3)cc2nc1NCCN1CCCCC1`, the result in the assay on A549 [2], in the assay with A549 [3] and in the assay with A549 [5] was Active. Moreover, the inhibition result in [8], in assay [6] and in assay [7] was “Active” in each case. The half-inhibitory concentration (IC50) in assay [1] was determined as 5.01 µM. In addition, the inhibition in [4] was determined as 30%.
In the case of `CCN(CC)CCOc1nc2cc(NC(=O)N(C)Cc3ccc(F)cc3)ccc2nc1C#Cc1ccc(N(C)C)cc1`, the result with A549 [2], in the assay with A549 [3] and in the assay with A549 [5] was Active. For the same compound, in [1], the IC50 was found to be 7.9 µM. In assay [4], the inhibition is above 80%. The inhibition entry in assay [6] and in assay [7] was “Active” each time.
As to `CN1CCC[C@H]1COc1nc2ccc(N)cc2nc1C#Cc1ccccc1`, the outcome in the assay with A549 [2], with A549 [3] and with A549 [5] was Active. For the same compound, the 50% inhibitory concentration (IC50) in assay [1] was found to be 3.8 µM. The inhibition in [4] and in assay [9] was above 80% in each case. Moreover, the inhibition entry in assay [6] and in assay [7] was “Active” in each case.
Take `COc1cccc2nc(OCCN3CCCC3)c(C#Cc3ccccc3)nc12`: the result in the assay with A549 [2], in the assay with A549 [3] and in the assay on A549 [5] was Active. Besides, in assay [1], the IC50 worked out at 1.89 µM. Moreover, the inhibition entry in assay [6] and in assay [7] was “Active” throughout. Also, the inhibition entry in assay [10] was “Dose-dependent effect”.
Consider `Cc1ccc(C#Cc2nc3ccccc3nc2OCCN2CCCC2)cc1`, for which the result in the assay on A549 [2], in the assay on A549 [3] and in the assay on A549 [5] was Active. Besides, the IC50 in [1] is 1.32 µM. The inhibition entry in assay [6] and in assay [7] was “Active” throughout.
Turning to `Cc1ccc2nc(OCCC3CCCN3C)c(C#Cc3ccccc3)nc2c1` (stereo not given), the outcome with A549 [2], in the assay with A549 [3] and in the assay on A549 [5] was Active. Also, in [1], the half-maximal inhibitory concentration (IC50) was 0.905 µM. Also, the inhibition in [4] was 30%; in assay [10], “Dose-dependent effect”. For the same compound, the inhibition entry in [6] and in [7] was “Active” each time.
Take `CCN(CC)CCOc1nc2cc(NC(=O)c3ccc(C)cc3)ccc2nc1C#Cc1ccc(OC)cc1C`: the outcome with A549 [2], in the assay on A549 [3] and in the assay on A549 [5] was Active. Further, in [1], the IC50 amounted to 1.78 µM. Besides, the inhibition entry in assay [6] and in assay [7] was “Active” throughout.
As to `Cc1ccc(C#Cc2nc3ccc(NC(=O)N4CCN(c5ccccn5)CC4)cc3nc2OCCN2CCCC2)cc1`, the outcome in the assay with A549 [2], in the assay with A549 [3] and in the assay on A549 [5] was Active. Besides, the half-inhibitory concentration (IC50) in [1] stood at 4.76 µM. The inhibition in assay [4] is 30%; in [10], “Dose-dependent effect”. Besides, the inhibition result in assay [6] and in assay [7] was “Active” throughout.
On to `COc1ccc(C#Cc2nc3cc(F)ccc3nc2OCCOCCN(C)C)cc1`, for which the result in the assay on A549 [2], with A549 [3] and with A549 [5] was Active. The inhibition result in assay [8], in assay [6] and in assay [7] was “Active” each time. For the same compound, the half-inhibitory concentration (IC50) in assay [1] was found to be 2.34 µM. The inhibition in assay [4] and in [9] was above 80% each time.

By IC50 is commonly meant the point on the concentration scale where inhibition reaches its midpoint. By inhibition is commonly meant the change of the read-out against control, counted positive when it falls.
